Activity calls are given as the source filed them. The rule behind the calls is not given here.

Data set [1] addresses Cell division cycle 7-related protein kinase (Homo sapiens, UniProt O00311). The experiment in a line: Inhibition of CDC7 (unknown origin).
A short description of data set [2]: Plasma concentration in athymic mouse plasma xenografted with human PC3 cells at 100 mg/kg, po after 8 hrs. It counts as ADME, organism-based, PC-3. Further details: dose 100 mg/kg, route oral.
The test system of data set [3] is Mus musculus. The experiment in a line: In vivo inhibition of mTORC1-mediated phosphorylation of 4EBP1 at ([…]) in human PC3 cells xenografted into athymic nude mouse at 100 mg/kg, po after 16 hrs by Western blotting analysis relative to control. It counts as functional. The conditions noted are these: PC-3, 16 h. The gist of the method: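 PC-3 cells grown in DMEM with 20% FBS were implanted subcutaneously at 3 × 10^6 cells in ice-cold HBSS into the hindflank of 5−8 week old male nude mice. At tumor size 200−500 mg, mice received a single oral dose of 100 mg/kg. Plasma and tumors were collected at 1, 4, 8, 16, 24 and 32 h. Tumor lysates from each group (n = 5) were pooled. Phospho-proteins were quantified by Western blot and normalized to α-tubulin.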

In data set [4] the test system is Mus musculus. The experiment in a line: In vivo inhibition of mTORC1-mediated phosphorylation of 4EBP1 at ([…]) in human MCF7 cells xenografted into athymic nude mouse at 100 mg/kg, po after 16 hrs by Western blotting analysis relative to control. Conditions: MCF7, 16 h. Format: functional.
A short description of data set [5]: Oral bioavailability in CD rat at 3 mg/kg. Format: ADME, organism-based. The conditions noted are these: in vivo. The gist of the method: (§1)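 For single-dose PK, compound was given intravenously and by oral gavage as a solution in EPW (5% ethanol/45% PEG400/water + 1:2 HCl m/m). Doses were 10 mg/kg in female athymic nude mice and 3 mg/kg in female CD rats and male beagle dogs.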

The target of data set [6] is Serine/threonine-protein kinase mTOR (Rattus norvegicus) (UniProt P42346). Kind of data set: Reversible inhibition of mTOR (unknown origin) assessed as enzyme recovery measured after dilution in presence of ATP relative to untreated control. Conditions: Homo sapiens.
Data set [7] in a line: Plasma concentration in athymic mouse plasma xenografted with human MCF7 cells at 100 mg/kg, po after 16 hrs. It counts as ADME, organism-based. Set-up: dose 100 mg/kg, route oral. The gist of the method:
(§2)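 MCF-7 cells (5 × 10^6, in 50% cold HBSS/50% growth-factor-reduced matrigel) were implanted subcutaneously in the hindflank of 5–8 week old female nude mice. At 40–150 mg tumour size, mice received a single oral dose of 100 mg/kg, and plasma was sampled at the listed times after dosing.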

For data set [8], the target named is ATP-dependent translocase ABCB1 (Homo sapiens, UniProt P08183). The experiment in a line: Activity at P-glycoprotein (unknown origin).
Data set [9] in a line: Oral bioavailability in cynomolgus monkey at 3 mg/kg. Format: ADME, organism-based, Macaca fascicularis. The conditions noted are these: in vivo. The gist of the method: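 Male cynomolgus monkeys received 3 mg/kg intravenously and by oral gavage as a solution in EPW (5% ethanol/45% PEG400/water + 1:1.5 HCl m/m).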
Data set [10] in a line: Plasma concentration in athymic mouse plasma xenografted with human PC3 cells at 100 mg/kg, po after 16 hrs. It counts as ADME, organism-based, PC-3. Further details: dose 100 mg/kg, route oral.
The test system of data set [11] is Mus musculus. The experiment in a line: In vivo inhibition of mTOR1-mediated phosphorylation of p70S6K at […] in human MCF7 cells xenografted into athymic nude mouse at 100 mg/kg, po after 8 hrs by Western blotting analysis relative to control. Conditions: MCF7, 8 h. It counts as functional.
The nature of data set [12]: Half life in Beagle dog at 3 mg/kg, iv. Format: ADME, organism-based, Canis lupus familiaris. Further details: dose 3 mg/kg, route intravenous. The conditions noted are these: in vivo. The essentials:
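Single-dose PK: female athymic nude mice (10 mg/kg), female CD rats and male beagle dogs (3 mg/kg), male cynomolgus monkeys (3 mg/kg), given iv and by oral gavage. Solution in EPW (5% ethanol/45% PEG400/water), with 1:2 HCl (m/m) for mouse, rat and dog and 1:1.5 HCl (m/m) for monkey. Plasma levels followed over 24 h.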

The test system of data set [13] is MCF7. Kind of data set: Antitumor activity against human MCF7 cells xenografted in athymic nude mouse at 100 mg/kg, po qd for 14 days relative to control. It counts as functional. The gist of the method: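 Female athymic nude (NCr) mice, 5–8 weeks old, bearing subcutaneous MCF-7 tumors staged at 100–200 mg. Compound given orally qd for 14 days at 50 or 100 mg/kg as a solution/fine suspension in water with a 1:1 molar ratio of 1 N HCl. Caliper tumor mass = length × width²/2, measured twice weekly; body mass recorded daily.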

Data set [14] in a line: Drug uptake in tumor of athymic mouse xenografted with human PC3 cells at 100 mg/kg, po after 24 hrs. Conditions: read-out: Drug uptake. Format: ADME, organism-based, Neoplasm, PC-3. Further details: dose 100 mg/kg, route oral. The gist of the method:
(§3)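 PC-3 cells (3 × 10⁶, passages 10–14, in ice-cold HBSS) were implanted sc in 5–8 week old male nude mice. Tumors of 200–500 mg received a single oral 100 mg/kg dose. Plasma and tumor were collected at 1, 4, 8, 16, 24 and 32 h and homogenized in buffer. Lysates were pooled per group (n = 5), and phospho-proteins were measured by Western blot normalized to α-tubulin.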

For data set [15], the system named is Mus musculus. Kind of data set: In vivo inhibition of mTORC2-mediated phosphorylation of AKT at serine 473 in human MCF7 cells xenografted into athymic nude mouse at 100 mg/kg, po after 32 hrs by Western blotting analysis relative to control. Format: functional. Conditions: MCF7, 32 h. The essentials: (§4)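 MCF-7 cells (DMEM, 10% FBS) were implanted subcutaneously at 5 × 10^6 cells in 50% cold HBSS/50% growth-factor-reduced matrigel into the hindflank of 5−8 week old female nude mice. At tumor size 40−150 mg, mice received a single oral dose of 100 mg/kg. Tumor lysates were pooled per group. Phospho-AKT (S473, T308), p70S6K (T389), S6 (S240/244) and 4E-BP1 (T37/46) were measured by Western blot normalized to α-tubulin.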

A short description of data set [16]: Oral bioavailability in athymic nude mouse at 10 mg/kg. It counts as ADME, organism-based. Conditions: in vivo. The essentials: as §1
The test system of data set [17] is Mus musculus. Kind of data set: In vivo inhibition of mTORC1-mediated phosphorylation of p70S6K at […] in human MCF7 cells xenografted into athymic nude mouse at 100 mg/kg, po after 16 hrs by Western blotting analysis relative to control. Format: functional. Conditions: MCF7, 16 h. The essentials:
as §4

The test system of data set [18] is Plasma. The experiment in a line: Plasma concentration in athymic mouse plasma xenografted with human MCF7 cells at 100 mg/kg, po after 32 hrs. It counts as ADME, organism-based. Set-up: dose 100 mg/kg, route oral. The conditions noted are these: in vivo, BLD = below limit of detection. The essentials:
as §2

For data set [19], the system named is Mus musculus. Kind of data set: In vivo inhibition of mTORC2-mediated phosphorylation of AKT at […] in human MCF7 cells xenografted into athymic nude mouse at 100 mg/kg, po after 8 hrs by Western blotting analysis relative to control. It counts as functional. Conditions: MCF7, 8 h. The gist of the method:
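Human MCF-7 cells were implanted subcutaneously into the hindflank of female nude mice aged 5−8 weeks, at 5 × 10^6 cells in 50% cold HBSS/50% growth-factor-reduced matrigel. At a tumor size of 40−150 mg, mice got one oral dose. Tumor lysates were pooled per group. Phospho-AKT (T308) was read by Western blot and normalized to α-tubulin.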

Data set [20] can be described thus: Plasma protein binding in rat at 5 uM. Conditions: read-out: PPB (converted). It counts as ADME, cell-free.
A short description of data set [21]: Drug uptake in tumor of athymic mouse xenografted with human PC3 cells at 100 mg/kg, po after 32 hrs. Format: ADME, organism-based, Neoplasm, PC-3. Further details: dose 100 mg/kg, route oral. The conditions noted are these: in vivo, BLD = below limit of detection. The gist of the method:
as §3

The nature of data set [22]: Plasma protein binding in mouse at 5 uM. It counts as ADME, cell-free. Conditions: read-out: PPB (converted).
Data set [23] concerns Mus musculus. Kind of data set: In vivo inhibition of mTORC1-mediated phosphorylation of pS6 at (serine 240/244) in human MCF7 cells xenografted into athymic nude mouse at 100 mg/kg, po after 8 hrs by Western blotting analysis relative to control. It counts as functional. Conditions: MCF7, 8 h. The essentials:
as §4

Data set [24] is described as follows: Plasma concentration in mouse at 100 mg/kg, po after 1 hr. Format: ADME, organism-based. Further details: dose 100 mg/kg, route oral.

Chain of ATP-dependent translocase ABCB1 (P08183 whole entry): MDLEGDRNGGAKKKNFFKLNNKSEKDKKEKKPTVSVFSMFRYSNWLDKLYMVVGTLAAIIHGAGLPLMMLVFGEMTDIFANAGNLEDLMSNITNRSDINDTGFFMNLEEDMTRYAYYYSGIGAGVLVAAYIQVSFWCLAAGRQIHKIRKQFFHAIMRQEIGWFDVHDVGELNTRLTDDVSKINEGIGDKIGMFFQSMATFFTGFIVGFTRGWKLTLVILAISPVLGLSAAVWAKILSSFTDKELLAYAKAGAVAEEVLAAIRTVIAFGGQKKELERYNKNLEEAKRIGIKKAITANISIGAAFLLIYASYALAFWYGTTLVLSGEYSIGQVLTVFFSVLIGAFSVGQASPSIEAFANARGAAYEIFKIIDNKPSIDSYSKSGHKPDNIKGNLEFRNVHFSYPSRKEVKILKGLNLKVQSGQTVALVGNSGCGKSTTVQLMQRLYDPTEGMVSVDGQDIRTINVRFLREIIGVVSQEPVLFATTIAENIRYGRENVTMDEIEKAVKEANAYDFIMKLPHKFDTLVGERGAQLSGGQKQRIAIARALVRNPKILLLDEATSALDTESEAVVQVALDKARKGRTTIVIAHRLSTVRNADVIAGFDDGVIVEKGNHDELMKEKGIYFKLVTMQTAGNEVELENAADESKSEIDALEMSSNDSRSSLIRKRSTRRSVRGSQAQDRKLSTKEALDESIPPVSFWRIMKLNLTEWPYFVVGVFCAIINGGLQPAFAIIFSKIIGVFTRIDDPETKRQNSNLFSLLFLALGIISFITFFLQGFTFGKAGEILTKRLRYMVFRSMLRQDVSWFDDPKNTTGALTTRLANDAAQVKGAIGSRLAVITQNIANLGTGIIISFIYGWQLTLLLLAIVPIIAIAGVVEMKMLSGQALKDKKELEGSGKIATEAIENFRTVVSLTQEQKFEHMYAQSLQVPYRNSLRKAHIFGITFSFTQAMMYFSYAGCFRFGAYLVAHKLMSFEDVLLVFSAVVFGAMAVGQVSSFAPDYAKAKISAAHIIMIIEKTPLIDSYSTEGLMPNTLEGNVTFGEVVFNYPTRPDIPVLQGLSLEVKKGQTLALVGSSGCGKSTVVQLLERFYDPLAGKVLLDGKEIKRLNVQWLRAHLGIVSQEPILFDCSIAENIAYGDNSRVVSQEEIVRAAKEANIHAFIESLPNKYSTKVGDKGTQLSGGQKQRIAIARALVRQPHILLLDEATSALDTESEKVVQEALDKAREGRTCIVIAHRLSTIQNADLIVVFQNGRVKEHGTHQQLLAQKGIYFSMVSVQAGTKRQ
Chain of Cell division cycle 7-related protein kinase (O00311 whole entry): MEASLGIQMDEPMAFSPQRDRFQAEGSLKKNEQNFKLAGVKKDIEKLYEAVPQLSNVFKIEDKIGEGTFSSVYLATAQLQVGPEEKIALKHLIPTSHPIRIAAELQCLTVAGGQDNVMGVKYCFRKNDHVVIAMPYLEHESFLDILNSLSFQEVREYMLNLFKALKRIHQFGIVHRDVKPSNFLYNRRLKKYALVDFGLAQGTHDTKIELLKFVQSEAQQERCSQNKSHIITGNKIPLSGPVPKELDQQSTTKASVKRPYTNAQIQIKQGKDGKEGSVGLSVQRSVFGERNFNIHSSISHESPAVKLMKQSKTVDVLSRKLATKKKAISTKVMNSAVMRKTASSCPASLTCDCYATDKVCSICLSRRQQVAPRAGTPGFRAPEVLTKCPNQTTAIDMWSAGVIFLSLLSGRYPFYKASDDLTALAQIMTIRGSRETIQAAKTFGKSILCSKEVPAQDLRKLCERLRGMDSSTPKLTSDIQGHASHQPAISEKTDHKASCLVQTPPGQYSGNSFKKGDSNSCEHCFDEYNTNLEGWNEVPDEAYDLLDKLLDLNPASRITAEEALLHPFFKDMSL

On to `Cc1c(C(=O)N2CCOc3ccc(-c4ccc(N)nc4)cc3C2)ccc(S(C)(=O)=O)c1F`, for which the 50% inhibitory concentration (IC50) in data set [1] was more than 3.5 µM. The same molecule gave a concentration at 8 h in data set [2] of 26.7 µM. Also, the inhibition in vivo at 100 mg/kg in data set [3] was 51%; in data set [4] it was 56%; in data set [11] it was 81%; in [15] it was 11%; in data set [17] it was 41%; in data set [19], -2%. For the same molecule, in data set [23], the inhibition in vivo at 100 mg/kg is 98%. Moreover, the bioavailability in [5] turned out to be 25.6%; in data set [9], 53.4%; in data set [16] it was 31.4%. For the same molecule, the inhibition entry in data set [6] is “inactive”. The concentration at 16 h in data set [7] was 2.08 µM; in [10], 6.17 µM. The Activity is more than 20 µM in data set [8] and 40% in data set [13]. The half-life in data set [12] is 6.11 h. For the same molecule, the concentration at 24 h in data set [14] was 0.11 µM. In addition, the Cp entry in data set [18] is reported as “BLD”. The fraction unbound at 5 µM in [20] was 0.15; in data set [22], 0.16. Also, in [21], the Drug uptake entry is “BLD”. In addition, the concentration at 1 h in [24] came to 22 µM.

The values are drawn from ChEMBL document CHEMBL2331117 (J Med Chem, 2013).
